Results: ChEMBL document CHEMBL2086326, “Biological activity evaluation and structure-activity relationships analysis of ferulic acid and caffeic acid derivatives for anticancer” (Bioorg Med Chem Lett, 2012)
pIC50: −log10 of the molar value.

Columns and labels:
Assay type in all cases: functional, cell-based
NCI-H1299 = assay: Cytotoxicity against human NCI-H1299 cells after 72 hrs by alamar blue assay; details: NCI-H1299, 72 h
Outline: (§1)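 Cells seeded at 800–1000 per well (20–25 cells/µL) and left overnight to attach. Compounds were diluted serially from 10 mM DMSO stocks and tested at 8 final concentrations, 50 to 0.39 µM, in triplicate for 72 h. Vehicle control was 0.5% DMSO. Alamar blue was added to 10% final and fluorescence read after 4 h (ex 530, em 560 nm). Viability was expressed as percent of vehicle, and IC50 taken as 50% kill versus control.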

HeLa = assay: Cytotoxicity against human HeLa cells after 72 hrs by alamar blue assay; outline: as §1
HOP-62 = assay: Cytotoxicity against human HOP62 cells after 72 hrs by alamar blue assay; details: HOP-62, 72 h; outline: as §1
M14 = assay: Cytotoxicity against human M14 cells after 72 hrs by alamar blue assay; details: M14, 72 h; outline: as §1
NCI-H1792 = assay: Cytotoxicity against human NCI-H1792 cells after 72 hrs by alamar blue assay; details: NCI-H1792, 72 h; outline: as §1
[1] = Cytotoxicity against human M4E cells after 72 hrs by alamar blue assay; outline: as §1
Calu-1 = assay: Cytotoxicity against human Calu1 cells after 72 hrs by alamar blue assay; details: Calu-1, 72 h; outline: as §1
NCI-H460 = assay: Cytotoxicity against human H460 cells after 72 hrs by alamar blue assay; details: NCI-H460, 72 h; outline: as §1
[2] = Cytotoxicity against human SKBR cells after 72 hrs by alamar blue assay; outline: as §1
[3] = Cytotoxicity against human 292G cells after 72 hrs by alamar blue assay; outline: as §1
NCI-H157 = assay: Cytotoxicity against human NCI-H157 cells after 72 hrs by alamar blue assay; details: NCI-H157, 72 h; outline: as §1
A549 = assay: Cytotoxicity against human A549 cells after 72 hrs by alamar blue assay; details: A549, 72 h; outline: as §1
LOX IMVI = assay: Cytotoxicity against human LOXIMVI cells after 72 hrs by alamar blue assay; outline: as §1
[4] = Cytotoxicity against human H266 cells after 72 hrs by alamar blue assay; details: H266, 72 h; outline: as §1

SMILES	pIC50 (NCI-H1299)	pIC50 (HeLa)	pIC50 (HOP-62)	pIC50 (M14)	pIC50 (NCI-H1792)	pIC50 [1]	pIC50 (Calu-1)	pIC50 (NCI-H460)	pIC50 [2]	pIC50 [3]	pIC50 (NCI-H157)	pIC50 (A549)	pIC50 (LOX IMVI)	pIC50 [4]
CC(C)CCOC(=O)/C=C/c1ccc(O)c(O)c1	4.75	5.03	4.80	4.51	4.50	4.54	4.69	4.78	4.88	4.56	5.08	5.06	5.10	4.47
O=C(/C=C/c1ccc(O)c(O)c1)OCCCO[N+](=O)[O-]	5.10	5.51	5.00	4.61	4.74	4.70	4.97	5.48	5.24	4.87	5.36	4.97	4.72	< 4.30
O=C(/C=C/c1ccc(O)c(O)c1)OC/C=C/CO[N+](=O)[O-]	6.39	6.40	5.33	5.83	6.39	5.37	6.38	5.54	6.39	5.10	5.87	6.40	6.37	4.99
COC(=O)/C=C/c1ccc(O)c(O)c1 [METHYLCAFFEATE]	5.45	5.42	5.41	5.05	5.22	5.05	5.26	4.83	5.29	5.51	5.20	5.12	4.66	< 4.30
COC(=O)/C=C/c1ccc(O)c(OC)c1	< 4.30	5.26	< 4.30	< 4.30	< 4.30	< 4.30	< 4.30	< 4.30	< 4.30	< 4.30	< 4.30	< 4.30	< 4.30	< 4.30
CCCCCOC(=O)/C=C/c1ccc(O)c(OC)c1	< 4.30	< 4.30	< 4.30	< 4.30	< 4.30	< 4.30	< 4.30	< 4.30	< 4.30	< 4.30	< 4.30	< 4.30	< 4.30	< 4.30
O=C(/C=C/c1ccc(O)c(O)c1)OCCCCO[N+](=O)[O-]	5.50	5.65	5.00	4.70	4.81	4.76	4.66	5.45	5.34	4.78	5.28	4.65	< 4.30	4.63
COc1cc(/C=C/C(=O)OCCCO[N+](=O)[O-])ccc1O	4.55	5.17	4.71	4.37	4.55	4.74	< 4.30	4.54	4.76	4.40	4.69	4.88	4.53	4.36
CC(C)COC(=O)/C=C/c1ccc(O)c(O)c1	4.42	5.33	< 4.30	< 4.30	< 4.30	4.43	< 4.30	4.80	4.79	4.43	5.07	4.87	< 4.30	< 4.30
O=C(/C=C/c1ccc(OCCCCCO[N+](=O)[O-])c(O)c1)OCCCCCO[N+](=O)[O-]	< 4.30	5.24	< 4.30	< 4.30	< 4.30	< 4.30	< 4.30	< 4.30	5.57	< 4.30	< 4.30	6.35	5.14	< 4.30
